This data set addresses Xanthine dehydrogenase/oxidase (Bos taurus, UniProt P80457). Briefly: Electron acceptor activity on bovine milk xanthine oxidase using xanthine as reducing substrate. The conditions noted are these: cattle. The method, boiled down: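 Run anaerobically at 25 °C in a sealed cuvette with 25 mM Tris-HCl, 1 mM EDTA, pH 7.5. All solutions were argon-gassed for at least 10 min, and the reaction was started by injecting milk xanthine oxidase. Readings from anaerobic controls lacking the acceptor were subtracted. Uric acid formation was read as the increase in absorbance at 295 nm (ε 12.4 mmol⁻¹ cm⁻¹), expressed per min per unit enzyme, as the mean of three determinations.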

Xanthine dehydrogenase/oxidase, sequence (P80457 whole entry): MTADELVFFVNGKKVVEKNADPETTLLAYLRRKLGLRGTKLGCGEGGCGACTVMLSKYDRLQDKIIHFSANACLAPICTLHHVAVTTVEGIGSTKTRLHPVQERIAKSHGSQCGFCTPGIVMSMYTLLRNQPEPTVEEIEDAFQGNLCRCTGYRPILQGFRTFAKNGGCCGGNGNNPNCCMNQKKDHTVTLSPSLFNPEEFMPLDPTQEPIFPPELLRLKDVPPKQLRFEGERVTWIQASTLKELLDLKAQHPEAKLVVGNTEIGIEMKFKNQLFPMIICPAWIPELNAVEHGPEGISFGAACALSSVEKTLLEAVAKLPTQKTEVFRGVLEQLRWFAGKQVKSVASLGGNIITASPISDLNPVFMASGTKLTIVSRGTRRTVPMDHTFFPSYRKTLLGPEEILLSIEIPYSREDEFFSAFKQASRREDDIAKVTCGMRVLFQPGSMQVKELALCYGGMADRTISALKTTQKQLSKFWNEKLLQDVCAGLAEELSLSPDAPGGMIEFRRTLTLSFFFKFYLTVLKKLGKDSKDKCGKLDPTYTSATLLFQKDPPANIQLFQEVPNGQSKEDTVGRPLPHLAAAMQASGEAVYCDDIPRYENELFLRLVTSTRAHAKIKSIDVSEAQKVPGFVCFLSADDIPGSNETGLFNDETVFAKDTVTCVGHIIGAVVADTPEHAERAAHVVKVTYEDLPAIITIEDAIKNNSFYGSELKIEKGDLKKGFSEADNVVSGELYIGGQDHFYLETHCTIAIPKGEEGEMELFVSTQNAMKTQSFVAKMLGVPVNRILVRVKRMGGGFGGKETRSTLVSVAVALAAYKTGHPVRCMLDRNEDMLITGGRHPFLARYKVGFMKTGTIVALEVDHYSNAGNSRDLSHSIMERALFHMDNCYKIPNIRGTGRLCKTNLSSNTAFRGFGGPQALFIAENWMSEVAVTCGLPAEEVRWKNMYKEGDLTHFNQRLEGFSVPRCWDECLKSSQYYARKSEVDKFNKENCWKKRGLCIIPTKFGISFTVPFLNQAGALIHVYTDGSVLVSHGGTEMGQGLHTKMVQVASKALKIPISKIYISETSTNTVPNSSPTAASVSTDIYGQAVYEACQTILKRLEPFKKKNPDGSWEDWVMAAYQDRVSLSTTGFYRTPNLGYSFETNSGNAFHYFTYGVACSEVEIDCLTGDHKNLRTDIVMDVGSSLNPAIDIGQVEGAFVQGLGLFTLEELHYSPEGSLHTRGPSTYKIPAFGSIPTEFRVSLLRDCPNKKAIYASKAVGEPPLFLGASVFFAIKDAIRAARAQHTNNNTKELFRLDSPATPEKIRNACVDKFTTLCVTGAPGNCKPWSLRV

In turn, `N=C(NO)N/N=C/c1ccccc1F` yielded an Acceptor activity of 49.6.

`COc1cccc(OC)c1/C=N/NC(=N)NO` had an Acceptor activity of 13.2. Compound `CCN(CC)c1ccc(/C=N/NC(=N)NO)cc1` showed an Acceptor activity of 62.1. In the case of `N=C(NO)N/N=C/c1ccc(Br)cc1`, the Acceptor activity came to 82.1. In turn, `N=C(NO)N/N=C/c1ccc(Cl)cc1` displayed an Acceptor activity of 57.9. `N=C(NO)N/N=C/c1cccc(Cl)c1` showed an Acceptor activity of 45.4. Take `CN(C)c1ccc(/C=N/NC(=N)NO)cc1`: the Acceptor activity was determined as 41. Take `N=C(NO)N/N=C/c1cccc2c1OCO2`: the Acceptor activity came to 44.7. `COc1ccc(/C=N/NC(=N)NO)c(Cl)c1OC` displayed an Acceptor activity of 155.6. `COc1ccc(OC)c(/C=N/N=C(\N)NO)c1`: the Acceptor activity turned out to be 42.3. `N=C(NO)N/N=C/c1ccccc1Br` yielded an Acceptor activity of 72.9. With `COc1cc(OC)c(/C=N/NC(=N)NO)cc1Br`, the Acceptor activity is 16.3. The compound `COc1cc(/C=N/NC(=N)NO)cc(OC)c1` showed an Acceptor activity of 30.7.

The compound `COc1cc(/C=N/NC(=N)NO)c(Br)c(OC)c1OC` yielded an Acceptor activity of 119.5. `N=C(NO)N/N=C/c1ccc(O)cc1`: the Acceptor activity stood at 64.2.

The compound `COc1cc(OC)c(/C=N/N=C(\N)NO)c(OC)c1` showed an Acceptor activity of 10.8. With `COc1ccc(/C=N/N=C(\N)NO)c(OC)c1OC`, the Acceptor activity came to 81.5. `COc1cc(Br)cc(/C=N/NC(=N)NO)c1O` had an Acceptor activity of 72.4. The compound `N/C(=N\O)N/N=C/c1ccc(O)c(O)c1O` yielded an Acceptor activity of 40.5. Next, `COc1ccc(/C=N/NC(=N)NO)cc1`: 50.9; `COc1cc(/C=N/N=C(\N)NO)cc(OC)c1OC`: 54.6; `COc1ccc(/C=N/NC(=N)NO)cc1O`: 68.9. `N/C(=N\O)N/N=C/c1ccccc1O`: the Acceptor activity turned out to be 33.8. Then `COc1cccc(/C=N/NC(=N)NO)c1O`, with 45.5.

Compound `COc1cc(O)c(/C=N/N=C(\N)NO)c(OC)c1` returned an Acceptor activity of 101.7. `N=C(NO)N/N=C/c1cccc(O)c1O` showed an Acceptor activity of 43.7.

`COc1cc(OC)c(OC)cc1/C=N/N=C(\N)NO` yielded an Acceptor activity of 29.7.

`N=C(NO)N/N=C/c1ccc(O)cc1O` came in with an Acceptor activity of 72.9. `COc1ccc(/C=N/NC(=N)NO)cc1Br` yielded an Acceptor activity of 35.6.

Turning to `N/C(=N\O)N/N=C/c1cccc(F)c1`, the Acceptor activity is listed as 56.2. Compound `N=C(NO)N/N=C/c1ccc(F)cc1` yielded an Acceptor activity of 43.2. Compound `N=C(NO)N/N=C/c1ccccc1Cl` returned an Acceptor activity of 90.2.

With `COc1ccccc1/C=N/N=C(\N)NO`, the Acceptor activity is given as 59.7. `COc1cccc(/C=N/NC(=N)NO)c1`: the Acceptor activity is 55. Next, `COc1cc([N+](=O)[O-])cc(/C=N/NC(=N)NO)c1OC`: 0.8. Turning to `COc1ccc(OC)c([N+](=O)[O-])c1/C=N/NC(=N)NO`, the Acceptor activity was determined as 47.3. In the case of `N=C(NO)N/N=C/c1c(Cl)cccc1[N+](=O)[O-]`, the Acceptor activity was 44.

As for `N=C(NO)N/N=C/c1ccccc1[N+](=O)[O-]`, the Acceptor activity stood at 56.4. Consider `N/C(=N\O)N/N=C/c1cccc([N+](=O)[O-])c1`, for which the Acceptor activity turned out to be 24.4. Next, `N=C(NO)N/N=C/c1cc([N+](=O)[O-])ccc1O`: 25.8; `N=C(NO)N/N=C/c1ccc([N+](=O)[O-])cc1[N+](=O)[O-]`: 295.7. Take `N=C(NO)N/N=C/c1c([N+](=O)[O-])cccc1[N+](=O)[O-]`: the Acceptor activity came out at 154.5. For `N=C(NO)N/N=C/c1cc(O)ccc1[N+](=O)[O-]`, the Acceptor activity was determined as 31.5. Take `COc1cc([N+](=O)[O-])c(/C=N/NC(=N)NO)c(Cl)c1OC`: the Acceptor activity was found to be 48.8.

On to `N=C(NO)N/N=C/c1c(Cl)ccc(Cl)c1[N+](=O)[O-]`, for which the Acceptor activity turned out to be 68.3.

For `N=C(NO)N/N=C/c1c(Cl)ccc([N+](=O)[O-])c1[N+](=O)[O-]`, the Acceptor activity amounted to 216.3. Turning to `N=C(NO)N/N=C/c1ccc([N+](=O)[O-])cc1`, the Acceptor activity is listed as 94.2. Regarding `N/C(=N\O)N/N=C/c1ccc(Cl)c([N+](=O)[O-])c1`, the Acceptor activity was 42.1. `N=C(NO)N/N=C/c1ccc(Br)c([N+](=O)[O-])c1` came in with an Acceptor activity of 35. In turn, `COc1ccc([N+](=O)[O-])c(/C=N/NC(=N)NO)c1OC` returned an Acceptor activity of 22. `COc1cc([N+](=O)[O-])c([N+](=O)[O-])c(/C=N/NC(=N)NO)c1OC` yielded an Acceptor activity of 52.9.

Values taken from ChEMBL document CHEMBL1148322, “Synthesis and quantitative structure-activity relationship of hydrazones of N-amino-N'-hydroxyguanidine as electron acceptors for xanthine oxidase” (J Med Chem, 2004).
